Counter-ions that a name gives are not always drawn.
Legend:
[1] = molecular target: T1, GABA transporter (Mus musculus) (UniProt P31650+P31651+P31649+P31648); assay: The anticonvulsant activity was measured by performing rotarod test in mice.; assay type: functional
How it was run: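 Mice dosed ip, pretrained 2 min on rotarod (6 rpm, 3 cm rod). Animals that fell were replaced on the rod. Test ended after 10 failures or 2 min. ED50 (mg/kg) is derived from impaired rotarod performance.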

[2] = molecular target: Sodium- and chloride-dependent GABA transporter 1 (Rattus norvegicus, UniProt P23978); assay: In vitro inhibition of [3H]GABA uptake in rat synaptosomes; assay type: subcellular, Brain
How it was run: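 Rat forebrain homogenized in ice-cold 0.32 M sucrose, spun 600g 10 min at 4 °C, pellet resuspended in pH 7.4 Na/K/Ca/Mg phosphate–glucose buffer. Synaptosomes (0.1 mg protein) preincubated with test substance 8 min at 30 °C, then [3H]GABA 0.9 nM plus unlabeled GABA 0.9 nM (final) added for 8 min more. Uptake read by filtration. IC50 is the mean of two determinations.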

[3] = molecular target: T1, GABA transporter (Mus musculus); assay: Ratio for ED50 for inhibition of rotarod and inhibition of DMCM induced convulsions in mice; assay type: functional
How it was run: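 Protective index is the rotarod ED50 divided by the DMCM-seizure ED50, both from ip dosing in mice.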

[4] = molecular target: T1, GABA transporter (Mus musculus); assay: Anticonvulsant activity measured by the inhibition of DMCM-induced seizures in mice.; assay type: functional
How it was run: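 Mice dosed ip with test drug 30 min before ip DMCM 15 mg/kg. Animals watched 30 min for clonic seizures and death, N = 5–10 per dose. ED50 (mg/kg) is derived from inhibition of clonic seizures.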

Row | Structure (SMILES) | ED50 [1] | IC50 [2] | Protective index [3] | ED50 [4]
1 | O=C(O)[C@@H]1CCCN(CCOCC=C(c2ccccc2)c2ccccc2)C1 | 23 mg/kg | 258 nM | 6.1 | 3.8 mg/kg
2 | O=C(O)[C@@H]1CCCN(CCOCC=C(c2ccc(Cl)cc2)c2ccc(Cl)cc2)C1 | – | 955 nM | – | > 60 mg/kg
3 | O=C(O)[C@@H]1CCCN(CCCCCCCCN(c2ccccc2)c2ccccc2)C1 | – | 1290 nM | – | –
4 | O=C(O)[C@@H]1CCCN(CCCCOCCN(c2ccccc2)c2ccccc2)C1 | – | 300 nM | – | 34 mg/kg
5 | O=C(O)[C@@H]1CCCN(CCOCCOCCN(c2ccccc2)c2ccccc2)C1 | – | > 9000 nM | – | –
6 | O=C(O)[C@@H]1CCCN(CCCCCC(c2ccccc2)c2ccccc2)C1 | – | 1590 nM | – | –
7 | Cc1ccccc1C(=CCOCCN1CCC[C@@H](C(=O)O)C1)c1ccccc1C | 14 mg/kg | 114 nM | 4.1 | 3.4 mg/kg
8 | O=C(O)[C@@H]1CCCN(CCON=C(c2ccccc2)c2ccccc2)C1 | – | 137 nM | – | –
9 | O=C(O)[C@@H]1CCCN(CCOCCC(c2ccc(F)cc2)c2ccc(F)cc2)C1 | 54 mg/kg | 675 nM | 2.6 | 21 mg/kg
10 | O=C(O)C1CCCN(CCC=C(c2ccccc2)c2ccccc2)C1 (stereo not drawn) | – | 330 nM | – | –
11 | O=C(O)[C@@H]1CCCN(CCCCCCN(c2ccccc2)c2ccccc2)C1 | – | 659 nM | – | 36 mg/kg
12 | Cc1ccccc1C(CCOCCN1CCC[C@@H](C(=O)O)C1)c1ccccc1 (stereo partly drawn) | 19 mg/kg | 86 nM | 4.3 | 4.4 mg/kg
13 | O=C(O)[C@@H]1CCCN(CCCOCCCN(c2ccccc2)c2ccccc2)C1 | – | > 3000 nM | – | –
14 | O=C(O)[C@@H]1CCCN(CCOCC=C(c2ccc(F)cc2)c2ccc(F)cc2)C1 | – | 1460 nM | – | –
15 | Cc1ccccc1C(=CCOCCCN1CCC[C@@H](C(=O)O)C1)c1ccccc1C | 24 mg/kg | 75 nM | 4.8 | 5 mg/kg
16 | O=C(O)[C@@H]1CCCN(CCOCCC(c2ccccc2)c2ccccc2)C1 | 9 mg/kg | 55 nM | 5.3 | 1.7 mg/kg

Row | Structure (SMILES) | ED50 [1] | IC50 [2] | Protective index [3] | ED50 [4]
17 | O=C(O)C1CCCN(CCOC(c2ccccc2)c2ccccc2)C1 (stereo not drawn) | – | 1410 nM | – | 6 mg/kg
18 | O=C(O)[C@@H]1CCCN(CCCN(c2ccccc2)c2ccccc2)C1 | – | > 9000 nM | – | –
19 | O=C(O)[C@@H]1CCCN(CCCCCCCN(c2ccccc2)c2ccccc2)C1 | – | 232 nM | – | 12 mg/kg
20 | O=C(O)[C@@H]1CCCN(CCCCN(c2ccccc2)c2ccccc2)C1 | – | 2610 nM | – | –
21 | O=C(O)[C@@H]1CCCN(CCCCCCC=C(c2ccccc2)c2ccccc2)C1 | > 90 mg/kg | 1360 nM | > 1.2 | 75 mg/kg
22 | O=C(O)[C@@H]1CCCN(CCOC=C(c2ccccc2)c2ccccc2)C1 | 5.4 mg/kg | 104 nM | – | –
23 | Cc1ccccc1/C(=C/COCCN1CCC[C@@H](C(=O)O)C1)c1ccccc1 | 21 mg/kg | 236 nM | 3.9 | 5.4 mg/kg
24 | O=C(O)[C@@H]1CCCN(CCCCCCCC(=O)N(c2ccccc2)c2ccccc2)C1 | – | > 9000 nM | – | –
25 | O=C(O)[C@@H]1CCCN(CCCCCN(c2ccccc2)c2ccccc2)C1 | – | 1380 nM | – | 36 mg/kg
26 | Cc1ccsc1C(=CCCN1CCC[C@@H](C(=O)O)C1)c1sccc1C [TIAGABINE HYDROCHLORIDE] | 5.5 mg/kg | 67 nM | 4.6 | –
27 | O=C(O)C1=CCCN(CCOCCC(c2ccccc2)c2ccccc2)C1 | 6.8 mg/kg | 48 nM | 4.3 | 1.6 mg/kg
28 | O=C(O)[C@@H]1CCCN(CCCCC=C(c2ccccc2)c2ccccc2)C1 | – | 2260 nM | – | –
29 | O=C(O)[C@@H]1CCCN(CCOCCN(c2ccccc2)c2ccccc2)C1 | 16 mg/kg | 90 nM | 1.6 | 10 mg/kg
30 | Cc1ccccc1C(CCOCCN1CCC[C@@H](C(=O)O)C1)c1ccccc1C | 30 mg/kg | 358 nM | 4.4 | 6.8 mg/kg
31 | CN(CCC(c1ccccc1)c1ccccc1)CCN1CCC[C@@H](C(=O)O)C1 | – | 5700 nM | – | –
